From ChEMBL document CHEMBL3826969, “Synthesis and anticancer potential of novel xanthone derivatives with 3,6-substituted chains” (Bioorg Med Chem, 2016)
Activity calls are given as the source filed them. No cut-off for these calls is given here.

What was measured:
[1] = test system: A549; assay: Cell cycle arrest in human A549 cells assessed as accumulation at G2/M phase after 48 hrs by propidium iodide staining based flow cytometry (reference value: 23.4 %); assay type: functional
How it was run: (§1)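 A549 cells exposed 48 h to 25 µM xanthone derivative, fixed overnight in 70% ethanol, then stained 30 min at room temperature with 50 µg/mL propidium iodide, 200 µg/mL RNase A and 0.3% Triton X-100. Sub-G1, G0/1, S and G2/M fractions were measured by flow cytometry. Three independent experiments.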

[2] = test system: A549; assay: Induction of apoptosis in human A549 cells assessed as early apoptotic cells after 48 hrs by Annexin V-FITC/propidium iodide staining based flow cytometry (reference value: 0.5 %); assay type: functional
How it was run: (§2)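 2 × 10^5 A549 cells seeded and given 25 µM compound for 48 h. Cells were trypsinized and washed in ice-cold PBS. 1 × 10^5 cells were stained with Annexin V-FITC plus propidium iodide in binding buffer for 15 min at room temperature, diluted with binding buffer, kept on ice, and run on a flow cytometer. Quadrants: viable, early apoptotic, late apoptotic, necrotic.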

[3] = test system: MDA-MB-231; assay: Cytotoxicity against human MDA-MB-231 cells assessed as cell growth inhibition after 48 hrs by MTT assay; assay type: functional, cell-based; settings: MDA-MB-231, 48 h
How it was run: (§3)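 Cells seeded in 96-well plates (MDA-MB-231, A549, AsPC-1 5×10^3; PC-3 8×10^3; HCT116 1×10^4 per well), attached 24 h in RPMI-1640 with 10% fetal calf serum at 37°C, 5% CO2. Serially diluted compound (final 0–400 μM, DMSO <0.1%) added for 48 h; 5-FU positive control. MTT read at 560 nm, triplicate; viability = treated/vehicle mean OD.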

[4] = test system: A549; assay: Induction of apoptosis in human A549 cells assessed as late apoptotic cells after 48 hrs by Annexin V-FITC/propidium iodide staining based flow cytometry (reference value: 1.2 %); assay type: functional; how it was run: as §2
[5] = test system: A549; assay: Cell cycle arrest in human A549 cells assessed as accumulation at S phase after 48 hrs by propidium iodide staining based flow cytometry (reference value: 9.3 %); assay type: functional; how it was run: as §1
[6] = test system: A549; assay: Induction of apoptosis in human A549 cells assessed as necrotic cells after 48 hrs by Annexin V-FITC/propidium iodide staining based flow cytometry (reference value: 0.1 %); assay type: functional; how it was run: as §2
[7] = test system: ASPC1; assay: Cytotoxicity against human AsPC1 cells assessed as cell growth inhibition after 48 hrs by MTT assay; assay type: functional, cell-based; settings: ASPC1, 48 h; how it was run: as §3
[8] = test system: A549; assay: Cytotoxicity against human A549 cells assessed as cell growth inhibition after 48 hrs by MTT assay; assay type: functional, cell-based; settings: A549, 48 h; how it was run: as §3
[9] = Cytotoxicity against human HCT116 cells assessed as cell growth inhibition after 48 hrs by MTT assay; assay type: functional, cell-based; settings: HCT-116, 48 h; how it was run: as §3
[10] = test system: A549; assay: Cell cycle arrest in human A549 cells assessed as accumulation at G0/G1 phase after 48 hrs by propidium iodide staining based flow cytometry (reference value: 68.1 %); assay type: functional; how it was run: as §1
[11] = test system: A549; assay: Induction of apoptosis in human A549 cells assessed as viable cells after 48 hrs by Annexin V-FITC/propidium iodide staining based flow cytometry (reference value: 98.2 %); assay type: functional; how it was run: as §2
[12] = test system: A549; assay: Induction of apoptosis in human A549 cells assessed as increase in caspase 3/7 activity after 48 hrs by Caspase-Glo 3/7 assay relative to control; assay type: functional
How it was run: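 In duplicate, 8 × 10^3 A549 cells were treated with 25 µM compound for 48 h. Caspase-3/7 luminescence was read 1 h after adding the Caspase-Glo 3/7 substrate, with blank (medium plus reagent) subtracted. Fold increase = treated reading / control reading. Mean ± 1 SD.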

[13] = Cytotoxicity against human PC3 cells assessed as cell growth inhibition after 48 hrs by MTT assay; assay type: functional, cell-based; settings: PC-3, 48 h; how it was run: as §3
[14] = test system: A549; assay: Induction of apoptosis in human A549 cells assessed as early apoptotic cells at 25 uM after 48 hrs by Annexin V-FITC/propidium iodide staining based flow cytometry (reference value: 0.5 %); assay type: functional
[15] = test system: A549; assay: Induction of apoptosis in human A549 cells assessed as necrotic cells at 25 uM after 48 hrs by Annexin V-FITC/propidium iodide staining based flow cytometry (reference value: 0.1 %); assay type: functional
[16] = test system: A549; assay: Induction of apoptosis in human A549 cells assessed as late apoptotic cells at 25 uM after 48 hrs by Annexin V-FITC/propidium iodide staining based flow cytometry (reference value: 1.2 %); assay type: functional
[17] = test system: A549; assay: Cell cycle arrest in human A549 cells assessed as accumulation at S phase at 25 uM after 48 hrs by propidium iodide staining based flow cytometry (reference value: 9.3 %); assay type: functional
How it was run: (§4)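 A549 cells exposed 48 h to derivative (25 µM), collected, fixed overnight in 70% ethanol, then stained 30 min at room temperature with 50 µg/mL propidium iodide, 200 µg/mL RNase A and 0.3% Triton X-100. Flow cytometry gave sub-G1, G0/G1, S and G2/M fractions; profile from 3 independent experiments.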

[18] = test system: A549; assay: Cell cycle arrest in human A549 cells assessed as accumulation at G0/G1 phase at 25 uM after 48 hrs by propidium iodide staining based flow cytometry (reference value: 68.1 %); assay type: functional; how it was run: as §4
[19] = test system: A549; assay: Induction of apoptosis in human A549 cells assessed as viable cells at 25 uM after 48 hrs by Annexin V-FITC/propidium iodide staining based flow cytometry (reference value: 98.2 %); assay type: functional; settings: A549, 48 h, read-out: Activity
[20] = test system: A549; assay: Cell cycle arrest in human A549 cells assessed as accumulation at G2/M phase at 25 uM after 48 hrs by propidium iodide staining based flow cytometry (reference value: 23.4 %); assay type: functional; how it was run: as §4
[21] = test system: A549; assay: Induction of apoptosis in human A549 cells assessed as increase in caspase 3/7 activity at 25 uM after 48 hrs by Caspase-Glo 3/7 assay relative to control; assay type: functional
How it was run: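 A549 cells (8×10^3) plated in duplicate in 96-well plates, treated 25 µM for 48 h. Caspase-Glo 3/7 luminescence read after 1 h with substrate; blank (medium plus reagent) subtracted; fold increase = treated/control reading; mean ± 1 SD.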

Row | Compound | IC50 [3] [µM] | IC50 [7] [µM] | IC50 [8] [µM] | IC50 [9] [µM] | IC50 [13] [µM] | Activity [14] [%] | Activity [15] [%] | Activity [16] [%] | Activity [17] [%] | Activity [18] [%] | viability at 25 µM [19] [%] | Activity [20] [%] | other results
1 | O=c1[nH]cc(F)c(=O)[nH]1 [FLUOROURACIL] | 35.9 | 98 | 39.9 | 15.4 | 72.1 |  |  |  |  |  |  |  | Activity [1]: 11.7%; Activity [2]: 5.2%; Activity [4]: 1%; Activity [5]: 15.3%; Activity [6]: 0.6%; Activity [10]: 74.3%; Activity [11]: 93.2%; fold change (FC) [12]: 4.2
2 | CN1CCN(C(=O)COc2ccc3c(=O)c4ccc(OCC(=O)N5CCN(C)CC5)cc4oc3c2)CC1 | > 400 | > 400 | > 400 | > 400 | > 400 | 0.7 | 2.7 | 2.5 | 10.1 | 66.4 | 94.1 | 24.2 | 
3 | O=C(COc1ccc2c(=O)c3ccc(OCC(=O)N4CCOCC4)cc3oc2c1)N1CCOCC1 | > 400 | > 400 | > 400 | > 400 | > 400 | 0.5 | 0.9 | 0.7 | 9.6 | 65.7 | 97.9 | 25.1 | 
4 | Cc1c(OCC(=O)N2CC(C)OC(C)C2)ccc2c(=O)c3ccc(OCC(=O)N4CC(C)OC(C)C4)cc3oc12 (stereo not drawn) | 385 | 116 | 295 | 141 | 214 | 0.7 | 0.2 | 0.8 | 9.7 | 66.9 | 98.3 | 24 | 
5 | Cc1c(OCC(=O)N2CCOCC2)ccc2c(=O)c3ccc(OCC(=O)N4CCOCC4)cc3oc12 | > 400 | > 400 | > 400 | > 400 | > 400 | 0.9 | 0.1 | 0.4 | 11.8 | 61 | 98.7 | 28 | 
6 | Cc1c(OCC(=O)N2CC(C)CC(C)C2)ccc2c(=O)c3ccc(OCC(=O)N4CC(C)CC(C)C4)cc3oc12 (stereo not drawn) | 8.06 | 4.76 | 4.59 | 6.09 | 6.18 | 37.5 | 1.1 | 12.4 | 6 | 78.9 | 49 | 15.5 | fold change (FC) [21]: 2.04
7 | CC1CCCC(C)N1C(=O)COc1ccc2c(=O)c3ccc(OCC(=O)N4C(C)CCCC4C)cc3oc2c1 (stereo not drawn) | 24.3 | 13.8 | 17.2 | 15.7 | 6.68 | 1.5 | 1.1 | 9.1 | 9.8 | 57.4 | 87.7 | 33.5 | fold change (FC) [21]: 2.31
8 | Cc1c(OCC(=O)NC2CCCCC2C)ccc2c(=O)c3ccc(OCC(=O)NC4CCCCC4C)cc3oc12 (stereo not drawn) | 11 | 15.4 | 22.3 | 18.3 | 23.3 | 3.1 | 1 | 2.4 | 9.4 | 61.8 | 93.6 | 29.1 | Activity [21]: inactive
9 | Cc1c(OCC(=O)N2CCN(C)CC2)ccc2c(=O)c3ccc(OCC(=O)N4CCN(C)CC4)cc3oc12 | 257 | 97.8 | 181 | 119 | 89.2 | 0.7 | 0.6 | 3.1 | 9 | 71.2 | 95.6 | 20.7 | 
10 | CCOC(=O)N1CCN(C(=O)COc2ccc3c(=O)c4ccc(OCC(=O)N5CCN(C(=O)OCC)CC5)c(C)c4oc3c2)CC1 | 64.5 | 34.1 | 84.9 | 8.16 | 53.3 | 1.6 | 0.3 | 1.1 | 11.9 | 65.5 | 97.1 | 23.2 | Activity [21]: inactive
11 | Cc1c(OCC(=O)NCC2CCCO2)ccc2c(=O)c3ccc(OCC(=O)NCC4CCCO4)cc3oc12 (stereo not drawn) | 98.4 | 78.7 | 27.5 | 33.8 | 34.5 | 1.2 | 0.9 | 2.5 | 13.2 | 74.6 | 95.4 | 13 | Activity [21]: inactive
12 | Cc1c(OCC(=O)N2C(C)CCCC2C)ccc2c(=O)c3ccc(OCC(=O)N4C(C)CCCC4C)cc3oc12 (stereo not drawn) | 7.31 | 7.1 | 10.6 | 7.63 | 4.27 | 7.3 | 2.1 | 9.8 | 6.9 | 75.7 | 80.7 | 17.6 | fold change (FC) [21]: 3.45
13 | O=C(COc1ccc2c(=O)c3ccc(OCC(=O)NCC4CCCO4)cc3oc2c1)NCC1CCCO1 (stereo not drawn) | > 400 | > 400 | > 400 | > 400 | 249 | 0.5 | 1.8 | 1.2 | 9.5 | 64.6 | 96.5 | 26.3 | 
